Laboratory results reported in BindingDB's records for doi:10.1021/acs.jmedchem.5b00085 (The Hong Kong Polytechnic University, 2015).

Tests used:
[1] = Modulation of P-gp (unknown origin) transfected in human MDA435/LCC6MDR cells assessed as reversible of paclitaxel resistance measured as IC50 for paclitaxel at 1 uM after 5 days by CellTiter 96 Aqueous assay
[2] = Modulation of P-gp (unknown origin) transfected in human MDA435/LCC6MDR cells assessed as reversing paclitaxel resistance measured as cell survival after 5 days by MTS assay
[3] = Modulation of BCRP (unknown origin) transfected in human HEK293/R2 cells assessed as potentiation of topotecan-induced cytotoxicity measured as topotecan IC50 at 1 uM after 5 days by MTS assay
[4] = Modulation of MRP1 (unknown origin) transfected in human 2008/MRP1 cells assessed as potentiation of doxorubicin-induced cytotoxicity measured as doxorubicin IC50 at 1 uM after 5 days by MTS assay
[5] = Modulation of P-gp (unknown origin) transfected in human MDA435/LCC6MDR cells assessed as reversing vincristine resistance measured as cell survival after 5 days by MTS assay
[6] = Modulation of P-gp (unknown origin) transfected in human MDA435/LCC6MDR cells assessed as reversing vinblastine resistance measured as cell survival after 5 days by MTS assay
[7] = Modulation of P-gp (unknown origin) transfected in human MDA435/LCC6MDR cells assessed as reversing doxorubicin resistance measured as cell survival after 5 days by MTS assay
[8] = target: ATP-dependent translocase ABCB1 (Homo sapiens, UniProt P08183); assay: Modulation of P-gp (unknown origin) transfected in human MDA435/LCC6MDR cells assessed as reversible of paclitaxel resistance measured as IC50 for paclitaxel at 10 uM after 5 days by CellTiter 96 Aqueous assay
How it was run: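 They were held 5 days at 37 °C and viability read by CellTiter 96 AQueous (MTS). […] RF = IC50 of PTX without modulator / IC50 with modulator.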

Chain of ATP-dependent translocase ABCB1 (P08183 whole entry): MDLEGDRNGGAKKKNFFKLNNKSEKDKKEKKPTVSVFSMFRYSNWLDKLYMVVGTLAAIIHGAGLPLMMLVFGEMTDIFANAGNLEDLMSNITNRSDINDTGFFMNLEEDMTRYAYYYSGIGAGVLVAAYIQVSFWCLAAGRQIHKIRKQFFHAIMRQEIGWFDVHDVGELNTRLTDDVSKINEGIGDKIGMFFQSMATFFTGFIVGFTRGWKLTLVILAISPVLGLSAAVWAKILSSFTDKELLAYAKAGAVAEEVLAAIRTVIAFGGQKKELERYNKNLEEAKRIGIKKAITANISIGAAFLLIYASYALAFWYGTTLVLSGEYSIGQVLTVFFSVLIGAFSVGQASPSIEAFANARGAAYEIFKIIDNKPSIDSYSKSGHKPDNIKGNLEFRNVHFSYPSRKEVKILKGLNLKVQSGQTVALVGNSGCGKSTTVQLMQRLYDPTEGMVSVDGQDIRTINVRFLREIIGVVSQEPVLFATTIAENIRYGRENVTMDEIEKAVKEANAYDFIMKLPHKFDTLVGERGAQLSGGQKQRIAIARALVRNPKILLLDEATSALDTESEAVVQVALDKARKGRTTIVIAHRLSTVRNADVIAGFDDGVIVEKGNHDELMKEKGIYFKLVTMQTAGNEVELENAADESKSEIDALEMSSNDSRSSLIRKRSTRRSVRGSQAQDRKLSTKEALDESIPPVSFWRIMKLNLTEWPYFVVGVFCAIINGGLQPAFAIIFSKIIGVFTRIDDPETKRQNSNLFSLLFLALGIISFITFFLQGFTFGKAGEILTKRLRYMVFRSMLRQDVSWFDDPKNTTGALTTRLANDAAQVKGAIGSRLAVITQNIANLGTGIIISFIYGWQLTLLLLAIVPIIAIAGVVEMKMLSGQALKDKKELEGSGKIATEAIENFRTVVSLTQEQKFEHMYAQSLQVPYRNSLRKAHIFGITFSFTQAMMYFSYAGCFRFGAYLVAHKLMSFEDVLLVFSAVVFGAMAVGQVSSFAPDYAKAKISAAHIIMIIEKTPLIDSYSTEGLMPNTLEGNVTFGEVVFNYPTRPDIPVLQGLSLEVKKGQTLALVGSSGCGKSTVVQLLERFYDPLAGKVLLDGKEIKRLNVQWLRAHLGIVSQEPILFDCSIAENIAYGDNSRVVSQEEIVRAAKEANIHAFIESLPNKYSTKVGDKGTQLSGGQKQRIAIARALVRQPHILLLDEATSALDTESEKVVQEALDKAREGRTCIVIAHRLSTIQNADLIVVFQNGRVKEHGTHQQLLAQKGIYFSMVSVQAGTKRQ

| Structure (SMILES) | IC50 [1] [nM] | further results |
| --- | --- | --- |
| COc1cc(OC)c2c(c1)O[C@H](c1cc(OC)c(OC)c(OC)c1)[C@@H](O)C2 | 136 | – |
| COc1ccc(C(=O)O[C@H]2Cc3c(OC)cc(OC)cc3O[C@@H]2c2cc(OC)c(OC)c(OC)c2)cc1 | 67 | – |
| COc1cc(OC)c2c(c1)O[C@H](c1cc(OC)c(OC)c(OC)c1)[C@@H](OC(=O)c1cc(OC)c(OC)c(OC)c1)C2=O | 44 | – |
| COc1cc(OC)c2c(c1)O[C@H](c1cc(OC)c(OC)c(OC)c1)[C@@H](OC(C)=O)C2=O | 107 | – |
| COc1ccc(C(=O)O[C@H]2C(=O)c3c(OC)cc(OC)cc3O[C@@H]2c2cc(OC)c(OC)c(OC)c2)cc1 | 48 | – |
| COc1cc(OC)c2c(c1)O[C@H](c1cc(OC)c(OC)c(OC)c1)[C@@H](OC(=O)c1ccc(OC)c(OC)c1)C2=O | 37 | – |
| COc1cc(OC)c2c(c1)O[C@H](c1cc(OC)c(OC)c(OC)c1)[C@@H](OC(=O)c1ccc(F)c(NC(=O)c3ccc(OC)c(OC)c3)c1)C2 | – | EC50 [2]: 171 nM; EC50 [5]: 147 nM; EC50 [6]: 173 nM; EC50 [7]: 208 nM; IC50 [3]: 45 nM; IC50 [4]: 142 nM |
| COc1cc(OC)c2c(c1)O[C@H](c1cc(OC)c(OC)c(OC)c1)[C@@H](OC(=O)c1ccc(F)c(NC(=O)c3cc(OC)c(OC)c(OC)c3)c1)C2 | – | EC50 [2]: 140 nM; EC50 [5]: 102 nM; EC50 [6]: 108 nM; EC50 [7]: 107 nM; IC50 [3]: 38 nM; IC50 [4]: 141 nM |
| COc1cccc(C(=O)O[C@@H]2Cc3c(OC)cc(OC)cc3O[C@@H]2c2cc(OC)c(OC)c(OC)c2)c1 | 45 | – |
| COc1cc(OC)c2c(c1)O[C@H](c1cc(OC)c(OC)c(OC)c1)[C@@H](OC(=O)c1ccc(F)c(NC(=O)/C=C/c3cc(OC)c(OC)c(OC)c3)c1)C2 | – | EC50 [2]: 225 nM |
| COc1cc(OC)c2c(c1)O[C@H](c1cc(OC)c(OC)c(OC)c1)[C@H](OC(=O)c1ccc(F)c(N(C)C)c1)C2 | 36 | – |
| COc1ccc(CC(=O)O[C@@H]2Cc3c(OC)cc(OC)cc3O[C@@H]2c2cc(OC)c(OC)c(OC)c2)cc1 | 34 | – |
| COc1cc(OC)c2c(c1)O[C@H](c1cc(OC)c(OC)c(OC)c1)[C@H](OC(=O)Cc1ccc(OC)c(OC)c1)C2 | 32 | – |
| CCOc1cc(C(=O)O[C@@H]2Cc3c(OC)cc(OC)cc3O[C@@H]2c2cc(OC)c(OC)c(OC)c2)cc(OCC)c1OCC | 113 | – |
| COc1cc(OC)c2c(c1)O[C@H](c1cc(OC)c(OC)c(OC)c1)[C@@H](OC(=O)c1ccc(F)c(NC(=O)/C=C/c3cc(OC)c(OC)c(OC)c3)c1)C2=O | 28 | – |
| COc1cc(OC)c2c(c1)O[C@H](c1cc(OC)c(OC)c(OC)c1)[C@H](OC(=O)c1cccc(F)c1)C2 | 97 | – |
| COc1cc(OC)c2c(c1)O[C@H](c1cc(OC)c(OC)c(OC)c1)[C@H](OC(=O)c1ccc(F)cc1)C2 | 53 | – |
| COc1ccc(C(=O)O[C@@H]2Cc3c(OC)cc(OC)cc3O[C@@H]2c2cc(OC)c(OC)c(OC)c2)cc1 | 148 | – |
| COc1cc(OC)c2c(c1)O[C@H](c1cc(OC)c(OC)c(OC)c1)[C@H](OC(=O)c1ccc(OC)c(OC)c1)C2 | 20 | – |
| COc1cc(OC)c2c(c1)O[C@H](c1cc(OC)c(OC)c(OC)c1)[C@@H](OC(=O)c1ccc(F)c(NC(=O)c3cc(OC)c(OC)c(OC)c3)c1)C2=O | 37 | – |
| C=CCOc1cc(C(=O)O[C@H]2C(=O)c3c(OC)cc(OC)cc3O[C@@H]2c2cc(OC)c(OC)c(OC)c2)cc(OCC=C)c1OCC=C | 32 | – |
| COc1ccc(/C=C/C(=O)O[C@H]2C(=O)c3c(OC)cc(OC)cc3O[C@@H]2c2cc(OC)c(OC)c(OC)c2)cc1 | 41 | – |
| CC(=O)Oc1cc(OC(C)=O)c2c(c1)O[C@H](c1cc(OC(C)=O)c(OC(C)=O)c(OC(C)=O)c1)[C@H](OC(=O)c1cc(OC(C)=O)c(OC(C)=O)c(OC(C)=O)c1)C2 | 176 | – |
| COc1cc(OC)c2c(c1)O[C@H](c1cc(OC)c(OC)c(OC)c1)[C@H](OC(=O)/C=C/c1cc(OC)c(OC)c(OC)c1)C2 | – | IC50 [3]: 357 nM; IC50 [4]: 322 nM |
| COc1ccc(CCC(=O)O[C@@H]2Cc3c(OC)cc(OC)cc3O[C@@H]2c2cc(OC)c(OC)c(OC)c2)cc1 | 40 | – |
| COc1cc(OC)c2c(c1)O[C@H](c1cc(OC)c(OC)c(OC)c1)[C@H](OC(=O)CCc1ccc(OC)c(OC)c1)C2 | 19 | – |
| COc1ccc(/C=C/C(=O)O[C@@H]2Cc3c(OC)cc(OC)cc3O[C@@H]2c2cc(OC)c(OC)c(OC)c2)cc1 | 22 | – |
| O=C(O[C@@H]1Cc2c(O)cc(O)cc2O[C@@H]1c1cc(O)c(O)c(O)c1)c1cc(O)c(O)c(O)c1 [(-)-Epigallocatechin-3-o-gallate] | 124 | IC50 [8]: 123 nM |

Second part, led by results:

| IC50 [1] [nM] | Structure (SMILES) | further results |
| --- | --- | --- |
| 19 | COc1ccc(/C=C/C(=O)O[C@H]2Cc3c(OC)cc(OC)cc3O[C@@H]2c2cc(OC)c(OC)c(OC)c2)cc1 | – |
| 12 | COc1cc(OC)c2c(c1)O[C@H](c1cc(OC)c(OC)c(OC)c1)[C@@H](OC(=O)c1ccc(OC)c(OC)c1)C2 | – |
| 3.3 | COc1cc(OC)c2c(c1)O[C@H](c1cc(OC)c(OC)c(OC)c1)[C@H](OC(=O)c1ccc(F)c(NC(=O)c3cc(OC)c(OC)c(OC)c3)c1)C2 | EC50 [2]: 214 nM; IC50 [3]: 207 nM; IC50 [4]: 418 nM |
| 14 | COc1cc(OC)c2c(c1)O[C@H](c1cc(OC)c(OC)c(OC)c1)[C@H](OC(=O)c1ccc(F)c(NC(=O)c3ccc(F)c(NC(=O)c4ccc(OC)c(OC)c4)c3)c1)C2 | – |
| 13 | COc1cc(OC)c2c(c1)O[C@H](c1cc(OC)c(OC)c(OC)c1)[C@H](OC(=O)c1ccc(F)c(NC(=O)c3ccc(F)c(NC(=O)c4cc(OC)c(OC)c(OC)c4)c3)c1)C2 | – |
| 6.6 | COc1cc(OC)c2c(c1)O[C@H](c1cc(OC)c(OC)c(OC)c1)[C@@H](OC(=O)c1ccc(F)c(NC(=O)/C=C/c3ccc(OC)c(OC)c3)c1)C2 | EC50 [2]: 280 nM |
| 15 | COc1cc(OC)c2c(c1)O[C@H](c1cc(OC)c(OC)c(OC)c1)[C@H](OC(=O)c1ccc(F)c(NC(C)=O)c1)C2 | – |
| 12 | C=CCOc1cc(C(=O)O[C@@H]2Cc3c(OC)cc(OC)cc3O[C@@H]2c2cc(OC)c(OC)c(OC)c2)cc(OCC=C)c1OCC=C | – |
| 9.4 | COc1cc(OC)c2c(c1)O[C@H](c1cc(OC)c(OC)c(OC)c1)[C@@H](OC(=O)c1ccc(F)c(NC(=O)c3ccc(OC)c(OC)c3)c1)C2=O | – |
| 6.2 | COc1cc(OC)c2c(c1)O[C@H](c1cc(OC)c(OC)c(OC)c1)[C@H](OC(=O)c1ccc(F)c(NC(=O)/C=C/c3cc(OC)c(OC)c(OC)c3)c1)C2 | – |
| 3 | COc1cc(OC)c2c(c1)O[C@H](c1cc(OC)c(OC)c(OC)c1)[C@H](OC(=O)c1ccc(F)c(NC(=O)c3ccc(OC)c(OC)c3)c1)C2 | EC50 [2]: 159 nM; EC50 [5]: 181 nM; EC50 [6]: 193 nM; EC50 [7]: 139 nM; IC50 [3]: 176 nM; IC50 [4]: 434 nM |
| 18 | COc1cc(OC)c2c(c1)O[C@H](c1cc(OC)c(OC)c(OC)c1)[C@H](OC(=O)CCc1cc(OC)c(OC)c(OC)c1)C2 | – |
| 8.7 | COc1cc(OC)c2c(c1)O[C@H](c1cc(OC)c(OC)c(OC)c1)[C@H](OC(=O)/C=C/c1ccc(OC)c(OC)c1)C2 | EC50 [2]: 157 nM; EC50 [5]: 167 nM; EC50 [6]: 123 nM; EC50 [7]: 160 nM |
